# An excerpt weighted towards active compounds, which were near 1.9% of everything screened.
# Scp1 inh = Scp-1 phosphatase inhibitors, primary screen, biochemical, colorimetric, uHTS; Recombinant Scp1, phosphopeptide, malachite green phosphate absorbance; inhibition, % at 20 µM; 0.88% of 340,000 active; AID 493091, 2011;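 active = inhibition above about 50% at 20 µM, limit read from the data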
#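 System: SCP-1 catalytic domain; Reagent: Phospho 17-mer peptide substrate; Doses: one concentration, 20 µM, with 1.0% DMSO; Incubation: 45 min room-temperature reaction, 5 min colour, 30 min stabiliser; Signal: Phosphate-binding colour reagent, absorbance read at 630 nm.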
# UBC9 SUMO inh = inhibitors of in vitro SUMOylation cascade, primary screen, biochemical, HTRF, uHTS; SUMO-conjugating enzyme UBC9 (Homo sapiens), P63279; HTRF SUMOylation assay, SAE1/SAE2 + UBC9; 0.36% of 290,000 active; inhibition, % at 35 µM; in the data active = inhibition above about 50%, passing the limit was not always enough
# LMPTP inh = LMPTP phosphatase inhibitors, primary screen, biochemical, fluorescence intensity, uHTS; AID 651560, 2012; inhibition, % at 20 µM; 0.22% of 360,000 active; recombinant LMPTP-A, OMFP fluorogenic substrate;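 active = compounds that cut the enzyme signal by at least half of the control window in the single-dose screen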
#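 Test system: LMPTP-A, protein tyrosine phosphatase of low molecular weight; Input: 0.625 nM enzyme; Incubation: 50 min dark incubation at room temperature; Signal: endpoint fluorescence intensity from OMFP dephosphorylation; Read-out basis: % inhibition versus control wells.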
# STEP block = STEP phosphatase inhibitors, primary screen, biochemical, fluorescence intensity, uHTS; recombinant STEP, OMFP fluorogenic substrate; inhibition, % at 20 µM; 0.25% of 360,000 active;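 active = inhibition at 20 µM, scaled per plate between control wells, above about 37%, limit read from the data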
#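 medium = Bis-Tris buffer pH 6.0, 2.5 mM DTT, 0.005% Tween 20 | test system = STEP (striatal-enriched tyrosine phosphatase) enzyme, cell-free | measure = normalized % inhibition | compound dosing = 20 µM, 1% DMSO | also added = 25 µM OMFP | schedule = reaction 20 min, ambient temperature | measured by = fluorescence read at 480 nm ex / 540 nm em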
# DNMT1 block = human DNMT1 methyltransferase inhibitors, primary screen, biochemical, molecular beacon, fluorescence, HinP1I cleavage, uHTS. DNA (cytosine-5)-methyltransferase 1 (Homo sapiens), P26358. AID 588458, 2011. inhibition (reported as % activation of signal), % at 10 µM. 0.83% of 360,000 active; in the data active = inhibition above about 50%
# Target sequence (P26358 504-1616 limits assumed): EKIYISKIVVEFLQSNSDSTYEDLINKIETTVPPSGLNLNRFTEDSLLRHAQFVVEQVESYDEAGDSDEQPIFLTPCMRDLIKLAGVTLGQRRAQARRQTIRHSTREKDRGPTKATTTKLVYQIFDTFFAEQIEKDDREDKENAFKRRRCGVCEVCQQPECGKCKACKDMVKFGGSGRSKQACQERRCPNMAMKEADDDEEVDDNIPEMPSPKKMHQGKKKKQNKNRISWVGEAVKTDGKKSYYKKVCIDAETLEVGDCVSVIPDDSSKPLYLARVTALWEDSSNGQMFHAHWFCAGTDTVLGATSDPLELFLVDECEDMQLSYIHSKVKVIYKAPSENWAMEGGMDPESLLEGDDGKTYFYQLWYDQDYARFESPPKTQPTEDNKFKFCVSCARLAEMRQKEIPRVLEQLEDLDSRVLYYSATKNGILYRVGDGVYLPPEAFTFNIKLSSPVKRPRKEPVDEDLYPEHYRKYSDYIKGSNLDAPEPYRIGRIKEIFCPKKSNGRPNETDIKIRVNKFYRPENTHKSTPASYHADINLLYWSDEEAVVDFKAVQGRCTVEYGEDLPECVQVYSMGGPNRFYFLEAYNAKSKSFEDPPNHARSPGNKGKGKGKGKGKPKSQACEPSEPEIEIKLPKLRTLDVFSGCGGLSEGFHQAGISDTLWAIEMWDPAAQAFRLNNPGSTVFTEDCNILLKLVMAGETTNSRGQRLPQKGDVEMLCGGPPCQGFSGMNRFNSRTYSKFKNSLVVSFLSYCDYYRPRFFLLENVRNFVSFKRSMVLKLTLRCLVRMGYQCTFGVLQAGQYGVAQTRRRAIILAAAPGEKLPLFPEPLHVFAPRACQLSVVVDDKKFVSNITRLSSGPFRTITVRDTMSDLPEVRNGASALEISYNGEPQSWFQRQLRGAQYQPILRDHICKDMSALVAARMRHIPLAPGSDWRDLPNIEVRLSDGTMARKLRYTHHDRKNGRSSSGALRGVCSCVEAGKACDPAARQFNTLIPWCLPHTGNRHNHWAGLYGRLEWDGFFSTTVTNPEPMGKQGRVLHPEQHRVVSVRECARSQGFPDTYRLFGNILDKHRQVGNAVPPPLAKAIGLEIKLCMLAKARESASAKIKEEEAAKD
# SUMO1-SIM PPI = modulators of SUMO1 protein-protein interactions, primary screen, biochemical, uHTS | AID 602429, 2012 | SUMO1 binding to a labelled peptide, TR-FRET, 1 h | inhibition, % at 20 µM | 0.33% of 360,000 active | Small ubiquitin-related modifier 1 (Homo sapiens), P63165; in the data active = inhibition above about 37%
# Scp-1 conf = Scp-1 phosphatase inhibitors, retest, confirmation, biochemical, colorimetric, single concentration. shares compounds with Scp1 inh. recombinant SCP-1 catalytic domain, phosphate release, malachite green absorbance. inhibition, % at 20 µM. 61% of 2,500 active. AID 540281, 2011
# MG interference = colorimetric readout interference by compounds, confirmation, artefact control for Scp-1 inhibitor project, biochemical, single concentration; shares compounds with Scp1 inh; Colorimetric interference counterscreen, malachite green absorbance 630 nm; apparent inhibition (interference), % at 20 µM; 2,500 tested, under 10 active; AID 540313, 2011;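 also: compounds added after enzyme reaction finished so only phosphate colour detection is probed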
# Scp1 DSF = Scp-1 binding by thermal shift, confirmation, orthogonal assay for Scp-1 inhibitor project, biophysical, differential scanning fluorimetry | AID 540329, 2011 | shares compounds with Scp1 inh | Recombinant SCP1, Sypro Orange thermal shift Tm | thermal shift relative to vanadate control, % at 40 µM | 25% of 1,500 active;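 active = substances whose mean melting-temperature shift, as a percentage of the reference inhibitor's shift, reaches about 5.3%, limit read from the data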
# Hits are given with their value; 0 = inactive; - = no result given.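 The calls were made as follows, unless noted: active = inhibition of at least 30% at 20 µM; inactive = the rest.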
SMILES,Scp1 inh,UBC9 SUMO inh,LMPTP inh,STEP block,DNMT1 block,SUMO1-SIM PPI,Scp-1 conf,MG interference,others
CC(C)(C)c1ccc2c(c1)OC(C(=O)N/N=C\c1ccncc1)CO2 (stereo not drawn),0,0,0,0,0,0,-,-,
CN(Cc1cnc2nc(N)nc(N)c2n1)c1ccc(C(=O)NC(CCC(=O)O)C(=O)O)cc1C(F)(F)F (stereo not drawn),50,-,0,0,0,0,0,0,
CCC(c1nnnn1-c1ccc2c(c1)OCCO2)N1CCN(C(C)=O)CC1 (stereo not drawn),-,-,0,-,-,0,-,-,
CCOc1ccc(C=NNc2ccc(S(=O)(=O)Nc3ccccc3C(=O)O)cc2[N+](=O)[O-])cc1OC,72,-,0,98,0,0,86,0,Scp1 DSF=17
O=C(O)c1ccc2c(=O)n(-c3ccccc3)c(=S)[nH]c2c1,79,0,0,0,0,0,0,0,
CCOC(=O)c1sc(NC(=O)OC)c(C(=O)OC)c1C,0,0,0,0,0,0,-,-,
CCOc1ccc(CNS(=O)(=O)c2cc(-c3cc(C)no3)ccc2OC)cc1OC,0,0,0,0,0,0,-,-,
COc1ccc(NC(=O)N(C)C[C@H]2Oc3c(NC(=O)c4ccncc4)cccc3C(=O)N([C@H](C)CO)C[C@@H]2C)cc1,61,-,0,0,0,0,0,0,
NC(=NCCc1ccccc1)c1cccc([N+](=O)[O-])c1,0,0,0,0,0,0,-,-,
Cc1cccc(C)c1NS(=O)(=O)c1c(C(=O)N2CCCCC2)c(C)n(C)c1C,0,0,0,0,0,0,-,-,
CC(=O)Nc1ccc(NC(=O)C(C)OC(=O)c2ccc3ccccc3n2)cc1 (stereo not drawn),0,-,0,0,0,0,-,-,
C[C@H](NC(=O)c1[nH]cnc1C(=O)Nc1ccc(CNC(=O)OC(C)(C)C)cc1)C(=O)OC(C)(C)C,0,0,0,0,0,0,-,-,
Cc1nn2c(c1-c1ccccc1)NC1=C(C(=O)CCC1)C2c1ccccc1 (stereo not drawn),0,0,0,0,0,0,-,-,
O=C(Nc1ccc2nn(-c3ccccc3)nc2c1)c1ccco1,0,0,0,0,0,0,-,-,
CCCCn1c(N)c(N(CC(C)C)C(=O)C2CC(=O)N(Cc3ccccc3)C2)c(=O)[nH]c1=O (stereo not drawn),0,-,0,0,0,0,0,0,
Clc1ccc(C2=CSC3=NCCN23)c(Cl)c1,0,-,0,0,0,0,-,-,
Cc1cc[n+](C(C)C(=O)c2ccc(-c3ccccc3)cc2)cc1 (stereo not drawn),0,0,0,0,0,0,-,-,
CSc1ncc(C(=O)Nc2ccccc2F)c(-c2ccccc2)n1,0,0,0,0,0,0,-,-,
Cc1cc(=O)[nH]c(SCC(=O)Nc2ccc(S(N)(=O)=O)cc2)n1,51,0,0,0,0,0,48,0,Scp1 DSF=0
Cn1c(N2CCN(C(c3ccccc3)c3ccccc3)CC2)nc2c1c(=O)[nH]c(=O)n2C,0,0,0,0,0,0,-,-,
COCCN(C(=O)C1=COCCO1)c1c(N)n(CC(C)C)c(=O)[nH]c1=O,0,-,0,0,0,0,-,-,
CCOC(=O)Cn1c(=NC(=O)c2sc3ccccc3c2Cl)sc2cc(S(N)(=O)=O)ccc21,67,-,58,0,0,0,75,0,Scp1 DSF=7.9
O=C(Nc1ccc2oc(-c3cccnc3)nc2c1)c1ccc2c(c1)OCCO2,51.8,0,53.7,0,0,0,44.6,0,Scp1 DSF=0
COc1ccc(/C=N/NC(=O)c2ccc(N)cc2)cc1Cn1cc([N+](=O)[O-])cn1,0,0,0,0,0,0,-,-,
CCC1CCCCN1S(=O)(=O)c1ccc2[nH]c(=O)ccc2c1 (stereo not drawn),58.0,0,0,0,0,0,49.2,0,Scp1 DSF=0
SMILES,Scp1 inh,UBC9 SUMO inh,LMPTP inh,STEP block,DNMT1 block,SUMO1-SIM PPI,Scp-1 conf,MG interference,others
COc1ccc(CCC(=O)O)c(O)c1,52.6,0,0,0,0,0,45.6,0,Scp1 DSF=0
C[C@H]1O[C@H](C2CCCC2)CC2=C1C(=O)OC(C)(C)O2,-,-,0,-,-,0,-,-,
COc1cc(/C=C2/CC/C(=C/c3ccc(O)c(OC)c3)C2=O)ccc1O,0,0,0,0,0,0,-,-,
C/C(N)=C(/C#N)C(=O)CSc1nnc(NC(C)C)s1,91,0,0,0,0,0,64,0,Scp1 DSF=0
O=C(N/N=C/c1ccc(-c2cccc([N+](=O)[O-])c2)o1)c1ccccc1O,74.5,-,0,0,0,0,76.7,0,Scp1 DSF=9.2
O=C(c1cc2nc(-c3ccc(F)cc3)cc(C(F)(F)F)n2n1)N1CCOCC1,53,0,0,0,0,0,0,0,
CCN(CC)S(=O)(=O)c1ccc(N2CCOCC2)c(NC(=O)CCC2CCCCC2)c1,0,0,0,0,0,0,-,-,
COc1cc(/C=C(\CC(=O)O)c2nc3ccccc3s2)ccc1OCC(=O)Nc1ccccc1F,0,-,0,0,0,0,-,-,
c1ccc2[nH]c(NCCCN3CCOCC3)nc2c1,0,0,0,0,0,0,-,-,
CCCCn1c(-c2ccco2)nc2oc3ccccc3c(=O)c2c1=O,62,0,0,0,0,0,0,0,
O=C(O)Cc1ccc(N=Nc2c(O)c(C(=O)O)cc3ccccc23)cc1,50,0,0,0,61,0,73,0,Scp1 DSF=28
CC(C(=O)Nc1ncc([N+](=O)[O-])s1)N1C(=O)c2ccccc2S1(=O)=O (stereo not drawn),0,-,0,0,0,0,-,-,
CC(C)(C)c1csc(NC(=O)CCS(=O)(=O)c2ccc(F)cc2)n1,-,-,0,0,0,0,-,-,
Cc1ccc(N(CCC#N)C(=O)COC(=O)C2CCN(S(=O)(=O)c3ccc4c(c3)OCCO4)CC2)cc1,0,-,0,0,0,0,-,-,
CC(OC(=O)/C=C/c1ccccc1)C(=O)Nc1cccc(C#N)c1 (stereo not drawn),0,-,0,0,0,0,-,-,
COc1ccc(/C=C/c2ccc3ccccc3[n+]2C)cc1OC,99,0,0,0,0,0,0,0,
CCOC(=O)N1CCN(c2c(NCC3CCCO3)c(=O)c2=O)CC1 (stereo not drawn),82,0,0,0,0,0,0,0,
